Active and inactive are the calls of the source.
Tests used:
Assay type in all cases: functional, cell-based
CCRF-CEM = test: Cytotoxicity against human CEM cells at 10 uM after 48 hrs by fluorescent microplate assay
In short: (§1)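 Cells were seeded in 96-well plates in RPMI 1640 with 10% fetal calf serum and 10 units/mL penicillin-streptomycin. They were then cultured 24 h at 37 °C in humidified 5% CO2 before treatment. Compounds were added dissolved in DMSO, and the read-out was cell viability.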

U-937 = test: Cytotoxicity against human U937 cells at 10 uM after 48 hrs by fluorescent microplate assay; in short: as §1
K562 = test: Cytotoxicity against human K562 cells at 10 uM after 48 hrs by fluorescent microplate assay; in short: as §1
U-266 = test: Cytotoxicity against human U266 cells at 10 uM after 48 hrs by fluorescent microplate assay; in short: as §1
HL-60 = test: Cytotoxicity against human HL60 cells at 10 uM after 48 hrs by fluorescent microplate assay; in short: as §1
NCI-H929 = test: Cytotoxicity against human NCI-H929 cells at 10 uM after 48 hrs by fluorescent microplate assay; in short: as §1
KG-1 = test: Cytotoxicity against human KG1 cells at 10 uM after 48 hrs by fluorescent microplate assay; in short: as §1
Jurkat = test: Cytotoxicity against human Jurkat cells at 10 uM after 48 hrs by fluorescent microplate assay; in short: as §1

Measured: Activity

COc1cc([C@H]2Oc3c(OC)cc([C@H](O)[C@H](O)CO[C@@H]4O[C@H](CO)[C@@H](O)[C@H](O)[C@H]4O)cc3[C@@H]2CO)ccc1O
inactive: CCRF-CEM | U-937 | K562 | U-266 | HL-60 | NCI-H929 | KG-1 | Jurkat

O=C(/C=C/c1ccc(O)c(O)c1)O[C@H]1[C@H](O[C@@H]2OC[C@](O)(CO)[C@H]2O)[C@@H](O)[C@H](OCCc2ccc(O)c(O)c2)O[C@@H]1CO[C@@H]1OC[C@H](O[C@@H]2OC[C@](O)(CO)[C@H]2O)[C@H](O)[C@H]1O
inactive: CCRF-CEM | U-937 | K562 | U-266 | HL-60 | NCI-H929 | KG-1 | Jurkat
